{"source": "paper PMC5147053", "about": "(Drugs in Context, 2016)", "key": {"[1]": {"experiment": "Safety assessment: treatment-emergent adverse events", "type": "in vivo, human", "how_it_was_run": "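Patients with advanced or metastatic cancer took single 150 mg oral doses of the test compound in a 3-period crossover: high-shear wet granulation, roller-compaction dry-milled and slurry-milled formulations, with washouts of 48 h to 5 days. Safety monitoring covered AEs, SAEs, physical exams, vital signs, lab tests and concomitant medications. TEAEs were graded by CTCAE v3.0 for all patients dosed at least once.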"}, "[2]": {"conditions": "oral; cited from earlier work"}, "[3]": {"conditions": "single 150 mg dose, N=14, regardless of causality"}}, "data": [{"molecule": "Cc1cccc(-c2nn3c(c2-c2ccnc4ccc(C(N)=O)cc24)CCC3)n1", "note": "[Galunisertib]", "values": [{"measurement": "SAEs or deaths during the study", "setting": "[1]; 14 patients, any formulation", "result": "no SAEs or deaths"}, {"measurement": "Study discontinuations due to TEAEs", "setting": "[1]; 14 patients, any formulation", "result": "no study discontinuations"}, {"measurement": "TEAEs determined to be related to galunisertib by the investigator", "setting": "[1]; 14 patients, any formulation", "result": "None"}, {"measurement": "Number of patients reporting TEAEs regardless of causality", "setting": "[1]; of 14 patients, any formulation, single 150 mg doses", "result": "Five"}, {"measurement": "Number of patients with TEAE Convulsion (Grade 1)", "setting": "[1]; [3]", "result": 1}, {"measurement": "Number of patients with TEAE Dizziness (Grade 1)", "setting": "[1]; [3]", "result": 1}, {"measurement": "Number of patients with TEAE Hyperglycemia (Grade 1)", "setting": "[1]; [3]", "result": 1}, {"measurement": "Number of patients with TEAE Lymphopenia (Grade 3)", "setting": "[1]; [3]", "result": 2}, {"measurement": "Number of patients with TEAE Pyrexia (Grade 1)", "setting": "[1]; [3]", "result": 1}, {"measurement": "Number of patients with TEAE Vulvovaginitis (Grade 1)", "setting": "[1]; [3]", "result": 1}, {"measurement": "Mean terminal half-life", "setting": "[2]", "result": 8, "unit": "h"}, {"measurement": "Time of peak plasma concentrations following administration", "setting": "[2]", "result": "0.5 to 2", "unit": "h"}]}]}
